# From PubChem BioAssay
# Only some compounds are listed: those with a hit (about 2.9% of all), similar ones and a draw of the others.
# PAX8 reporter = inhibitors of PAX8-driven TPO luciferase reporter, primary screen, RMG-I cells, single concentration | inhibition, % at 12.6 µM | AID 652154, 2013 | 1.2% of 360,000 active | SteadyGlo, 24 h;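 active means mean replicate inhibition at least 60% with every replicate also reaching 60%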;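 further: luciferase light reporting Pax8 driven TPO promoter activity; plate controls were median of neutral control wells for no effect and mitoxantrone controls for full effect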
# dFosB activator = activators of delta FosB homodimer, primary screen, biochemical, fluorescence polarization, TAMRA-CDK5 oligo, single point. purified delta FosB; percent of positive-control signal above neutral wells. activation, % at 25 µM. 0.99% of 340,000 active. AID 493131, 2011;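 active means mean activation above about 17%, with every replicate also reaching it, limit read from the data, passing the limit was not always enough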
# Target sequence (P13346 whole entry, looked up): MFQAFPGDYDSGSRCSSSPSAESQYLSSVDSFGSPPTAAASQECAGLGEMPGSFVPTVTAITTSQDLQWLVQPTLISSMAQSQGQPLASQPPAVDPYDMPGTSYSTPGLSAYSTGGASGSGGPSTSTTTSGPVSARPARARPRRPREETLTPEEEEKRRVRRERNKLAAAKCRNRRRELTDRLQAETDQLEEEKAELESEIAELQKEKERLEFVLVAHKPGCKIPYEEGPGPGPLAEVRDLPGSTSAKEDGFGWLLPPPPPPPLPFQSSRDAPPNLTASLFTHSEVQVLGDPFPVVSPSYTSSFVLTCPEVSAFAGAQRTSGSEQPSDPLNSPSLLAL
# Cneo AK release = Cryptococcus neoformans cell lysis inducers, primary screen, AK release luminescence, single concentration. C. neoformans lysis, adenylate kinase release luminescence, 4 h; normalised: neutral wells 0, clomiphene wells 100. lysis activity, % at 15 µM. 0.2% of 360,000 active. AID 651654, 2012;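 active means mean lysis activity across replicates of at least 80%, whatever share of replicates individually reach that level; inactive means mean lysis activity below 80%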
#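 Assay system: Cryptococcus neoformans yeast cells / Dosing: single-point compound dose / Timing: 4 h at 37 °C static, read 1 h later / Measured by: luminescence of released adenylate kinase using an AK detection reagent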
# CDK5 inh = inhibitors of human CDK5/p35 kinase, primary screen, biochemical, single concentration; Cyclin-dependent kinase 5 (Homo sapiens) + Cyclin-dependent kinase 5 activator 1 (Homo …; Recombinant CDK5/p35, ADP-Glo luminescence, 60 min; inhibition, % at 10 µM; 0.01% of 330,000 active;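 active means highest replicate inhibition of at least 50% and at least 75% of replicates reaching 50%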;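 further: plate controls were DMSO neutral control for no effect and GW8510 at 10 µM for full effect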
# Env fusion inh = inhibitors of HIV-1 Env-driven cell-cell fusion, primary screen, HeLa-JRFL effector, CEM21 target cells, luciferase | 1.1% of 360,000 active | inhibition, % at 12.3 µM;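 active means mean replicate inhibition score of at least 50 and every replicate individually at or above 50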;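 further: 0% = plate neutral controls and 100% = maraviroc near 300 nM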
# GSIS activator = GLuc luminescence reporter in INS-1E cells, primary screen for activators of glucose-dependent secretion of insulin. activation, % at 16.6 µM. INS-1E GLuc reporter insulin secretion, 2-3 h. AID 743287, 2014. 0.61% of 370,000 active;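 active means lowest replicate activation of at least 40%, so every replicate reaches that level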;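 further: 0% = median of neutral control wells and 100% = median of IBMX positive control wells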
# * marks the source's active call; other numbers are inactive results; ? = inconclusive; . = no result given; ! = not confirmed by another sample; [ ] = dose if it differs, or a comment.
SMILES,PAX8 reporter,dFosB activator,Cneo AK release,CDK5 inh,Env fusion inh,GSIS activator
CCc1ccc(CNC(=O)C2CCN(S(=O)(=O)N3CCCCC3)CC2)cc1,81*,.,-18,.,43,.
COc1ccc(-c2ccc(C3[C@@H]4CN(Cc5cccc(OC)c5)C[C@H]3N4)cc2)cc1 (some centres not stated),-3,.,.,.,.,51*!
COc1ccc(/C=N/NC(=O)c2[nH]c3ccc(Br)cc3c2-c2ccccc2)cc1,102*,2,.,-7,-115,13
COc1cc(C(=O)O[C@H]2CC(C)=CC[C@@]3(C)CC[C@@](O)(C(C)C)[C@H]23)ccc1O,-7,-16,4,-1,88*,15
COc1ccc(-n2nc(C(=O)NCC(=O)Nc3cc(OC)c(OC)c(OC)c3)c3ccccc3c2=O)cc1,43,11,-2,-1,34,-3
CCCNc1nc2c(c(=O)n(C)c(=O)n2C)n1CCc1ccccc1,.,-4,-4,0,46,.
C[C@@H]1CCCCO[C@@H](CN(C)C(=O)NC2CCCCC2)[C@H](C)CN([C@@H](C)CO)C(=O)c2cc(NS(=O)(=O)c3cn(C)cn3)ccc2O1,-8,.,101*,.,32[16.7 µM],-14
CN1CCN(c2ccc(S(=O)(=O)N3CCCCC3)cc2NC(=O)/C=C/c2ccc(OC(F)F)cc2)CC1,46,-19,3,0,-7,-29
C[C@H]1CCCCO[C@H](CN(C)CC2CCCCC2)[C@@H](C)CN([C@@H](C)CO)C(=O)c2cc(NC(=O)c3ccccc3)ccc2O1,13,.,42,.,?,-8
C[C@@H]1CN([C@@H](C)CO)S(=O)(=O)c2ccc(C#C[C@@H](C)O)cc2O[C@H]1CN(C)Cc1ccc(-c2ccccc2)cc1,92*,.,0,.,.,-6
CN1CCN(c2ccc(-c3cccc(NC(=O)COc4ccc(Cl)cc4)c3)nn2)CC1,-42,-9,-7,3,-90,22
COc1ccc(NC(=O)Nc2cccc3c2O[C@@H](CN(C)Cc2ccc4c(c2)OCO4)[C@@H](C)CN([C@H](C)CO)C3=O)cc1,5,.,26,.,-122[16.7 µM],-3
CCOc1cc(/C=N/Nc2cccc(C(=O)O)c2)ccc1OC(=O)c1ccccc1,67*,-7,.,0,65*,-3
COc1ccc(C2c3[nH]c4ccccc4c3C[C@H]3C(=O)N(C4CCN(Cc5ccccc5)CC4)CC(=O)N23)cc1OC (some centres not stated),3,-12,3,1,7,-42
O=C(O)c1ccccc1/C=N/NC(=S)NC1CCCCC1,3,0,-1,-2,-20,75*
CCOC1=C2[C@H](c3cccc(Cl)c3)N(S(=O)(=O)c3ccc(C)cc3)C[C@H]2n2c(=O)n(-c3ccccc3)c(=O)n2C1,-4,.,2,.,-30,-17
COc1ccc(S(=O)(=O)N(C)C[C@@H]2Oc3ccc(NC(=O)Nc4ccc(F)cc4)cc3C(=O)N([C@@H](C)CO)C[C@@H]2C)cc1,.,.,55,.,.,-29
C[C@@H]1CN([C@H](C)CO)C(=O)c2cc(NS(=O)(=O)c3ccc(Cl)cc3)ccc2O[C@@H](C)CCCCO[C@H]1CN(C)S(=O)(=O)c1ccc(Cl)cc1,95*,.,5,.,-62[16.7 µM],-32
COc1ccc(C(=O)Nc2nc3ccccc3s2)c(OC)c1,106*,-14,-4,5,79*,4
CCCCC1(CO)C(=O)N(c2ccccc2)N(c2ccccc2)C1=O,1,6,-1,1,-1,1
CCN1CCN(CCNC(=O)c2ccc3c(c2)N(Cc2ccc(F)cc2)C(=O)/C(=C/c2ccccc2)S3)CC1,4,-422,4,-1,4,102*
C[C@H]1CN([C@@H](C)CO)C(=O)c2cc(NS(=O)(=O)c3cn(C)cn3)ccc2O[C@H]1CN(C)S(=O)(=O)c1cccs1,.,.,0,.,.,12
CCC(C)NS(=O)(=O)c1ccc(S(=O)(=O)N2CCCC3(CCCCC3)C2)cc1 (configuration not stated),25,-6,-1,-3,77*,-49
Cc1ccc(S(=O)(=O)Nc2ccc3c(c2)CC(=O)N([C@H](C)CO)C[C@H](C)[C@H](CN(C)S(=O)(=O)c2ccc(F)cc2)O3)cc1,79*,.,-2,.,110*[16.7 µM],-8
C/C=C1\COC(C(=O)NCc2ccccc2)(C(F)(F)F)C=C1C=C1CCCCC1 (configuration not stated),14,4,3,0,35,141*
SMILES,PAX8 reporter,dFosB activator,Cneo AK release,CDK5 inh,Env fusion inh,GSIS activator
COc1ccc2nc(N/C(N)=N/S(C)(=O)=O)nc(C)c2c1,-41,-7,0,1,61*,6
CCN1CCN(Cc2ccc(NC(=O)c3ccc(C)c(NC(=O)C(=O)c4c[nH]c5ccccc45)c3)cc2C(F)(F)F)CC1,101*,-14,-1,-1,35,16
Cc1noc(C)c1S(=O)(=O)Nc1cccc2c1O[C@@H](CN(C)C)[C@@H](C)CN([C@H](C)CO)C2=O,-14,.,1,.,.,10
COc1ccccc1-c1ccc2c(c1)C(C)(Cc1ccc(OC(F)(F)F)cc1)C(=O)N2 (configuration not stated),6,.,-1,.,?,.
C[C@@H]1CN([C@@H](C)CO)C(=O)Cc2cc(NS(=O)(=O)c3ccc(Cl)cc3)ccc2O[C@@H]1CN(C)Cc1ccc(-c2ccccc2)cc1,-12,.,.,.,2[16.7 µM],12
COc1cccc(/C=N/Nc2nc(Nc3ccccc3)nc(-n3nc(C)cc3C)n2)c1O,.,41*,.,-1,.,-34
COc1cccc(/C=C2\SC(=S)N(CCCC(=O)NC3=NCCS3)C2=O)c1,.,-1,0,2,13,4
C[C@H]1CN([C@@H](C)CO)C(=O)Cc2cc(NC(=O)NC3CCCCC3)ccc2O[C@H]1CN(C)CC1CC1,.,.,0,.,43[16.7 µM],10
COCCNC(=O)C/C(C)=N/NC(=O)C(=O)NC1CCCCC1,101*,-3,.,-2,-1,0
Cc1ccc(S(=O)(=O)N(C)C[C@@H]2OCCCC[C@@H](C)Oc3ccc(NC(=O)Nc4ccc5c(c4)OCO5)cc3C(=O)N([C@@H](C)CO)C[C@@H]2C)cc1,-16,.,1,.,13[16.7 µM],24
COC(=O)C1=C(C)N(Cc2cccc(C(F)(F)F)c2)C(=NCc2ccc(OC)cc2)NC1c1cccc(F)c1 (configuration not stated),99*,.,.,.,24,84*
Cc1ccc(S(=O)(=O)Nc2ccc3c(c2)CC(=O)N([C@H](C)CO)C[C@H](C)[C@@H](CN(C)Cc2ccc(Cl)c(Cl)c2)O3)cc1,82*,.,3,.,11[16.7 µM],-3
C[C@@H]1CN([C@@H](C)CO)C(=O)c2cc(NC(=O)Nc3ccc(F)cc3)ccc2O[C@@H]1CN(C)Cc1ccc(C(F)(F)F)cc1,70*,.,6,.,.,-29
O=C(NCc1ccccc1)c1ccc(C(=O)N(C2CCCCC2)C2CCCCC2)cc1,.,-13,1,1,?,.
